Data taken from ChEMBL document CHEMBL1122936, “Facile synthesis of platelet-activating factor and racemic analogues containing unsaturation in the sn-1-alkyl chain” (1985).

Tests used:
Assay type in all cases: functional
Homo sapiens [1] = species: Homo sapiens; experiment: Effective dose for lysozyme release in human PMN was measured
Summary of the method: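 Human PMN at 2.6×10^6 cells/mL in Hanks' buffer, 37 °C, 20 min. Cytochalasin B 5 μg/mL for 2–4 min, then racemic analogue challenge 5 min, on ice, spun 200g at 4 °C. Net lysozyme release = % of total minus unstimulated release. ED10 extrapolated for 10% net release from curves averaged over ≥5 dose-response experiments.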

Homo sapiens [2] = species: Homo sapiens; experiment: Desensitizing action on human PMN degranulation response, in the presence of FMLP (17 nM) at the dose of 8 nM
Summary of the method: (§1)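 Human neutrophils (>96% PMN, <5 platelets/100 PMN, no erythrocytes) in Hanks' buffer at 2.6×10^6 cells/mL, 37 °C, 20 min; preincubated 8 min with desensitizing agent (in BSA) or BSA alone, then cytochalasin B 5 μg/mL for 2–4 min, challenged 5 min (200 nM PAF or 17 nM FMLP). Supernatant assayed for net β-glucuronidase release, 14 experiments; unpaired t-test versus BSA.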

Oryctolagus cuniculus = species: Oryctolagus cuniculus; experiment: Effective dose for [14C]5-HT release in prelabeled rabbit platelets was measured; conditions: read-out: ED50 (the source's name)
Summary of the method: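 Rabbit platelet-rich plasma labeled with [14C]serotonin 1.0 μCi/mL, 37 °C, 15 min. Washed twice, then 5×10^7 platelets/0.2 mL in citrate-free Tyrode's (pH 7.3) with 1 mM Ca2+, 37 °C, 20 min. Challenged 1 min, stopped with formalin on ice, supernatant label counted as % of total cellular label. ED50 extrapolated for 50% release from curves averaged over ≥5 dose-response experiments.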

Homo sapiens [3] = species: Homo sapiens; experiment: Desensitizing action on human PMN degranulation response, in the presence of PAF (200 nM) at the dose of 8 nM; summary of the method: as §1
Homo sapiens [4] = species: Homo sapiens; experiment: Desensitizing action on human PMN degranulation response, in the presence of FMLP (17 nM) at the dose of 17 nM
Summary of the method: (§2)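 Human neutrophils (>96% PMN, <5 platelets/100 PMN, no erythrocytes) at 2.6×10^6 cells/mL in Hanks' buffer, 37 °C, 20 min. Preincubated 8 min with desensitizing agent in BSA, or BSA alone. Then cytochalasin B 5 μg/mL for 2–4 min, then challenge 5 min with 200 nM 1-O-hexadecyl PAF or 17 nM FMLP. Read-out is net β-glucuronidase release vs BSA-pretreated cells, 14 experiments, unpaired t-test.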

Homo sapiens [5] = species: Homo sapiens; experiment: Desensitizing action on human PMN degranulation response, in the presence of PAF (200 nM) at the dose of 17 nM; summary of the method: as §2
Homo sapiens [6] = species: Homo sapiens; experiment: Desensitizing action on human PMN degranulation response, in the presence of PAF (200 nM) at the dose of 10 nM; summary of the method: as §2
Homo sapiens [7] = species: Homo sapiens; experiment: Desensitizing action on human PMN degranulation response, in the presence of FMLP (17 nM) at the dose of 10 nM; summary of the method: as §2
Homo sapiens [8] = species: Homo sapiens; experiment: Desensitizing action on human PMN degranulation response, in the presence of PAF (200 nM) at the dose of 60 nM; summary of the method: as §2
Homo sapiens [9] = species: Homo sapiens; experiment: Desensitizing action on human PMN degranulation response, in the presence of FMLP (17 nM) at the dose of 60 nM; summary of the method: as §2
Homo sapiens [10] = species: Homo sapiens; experiment: Desensitizing action on human PMN degranulation response, in the presence of FMLP (17 nM) at the dose of 9 nM; summary of the method: as §2
Homo sapiens [11] = species: Homo sapiens; experiment: Desensitizing action on human PMN degranulation response, in the presence of PAF (200 nM) at the dose of 9 nM; summary of the method: as §2

EC50 (Oryctolagus cuniculus) [nM] | Structure (SMILES) | ED10 (Homo sapiens [1]) [nM] | Degranulating activity (Homo sapiens [6]) | Degranulating activity (Homo sapiens [7]) | other results
0.4 | CCCCCCCC/C=C\CCCCCCCCOCC(COP(=O)([O-])OCC[N+](C)(C)C)OC(C)=O (configuration not stated) | 13 | 0.3 | 28.2 | –
0.8 | CCCCCCCCCCCCCCCCCCOCC(COP(=O)([O-])OCC[N+](C)(C)C)OC(C)=O (configuration not stated) | 60 | – | – | Degranulating activity (Homo sapiens [8]): -1.2; Degranulating activity (Homo sapiens [9]): 22

The remaining lines, values behind:

Structure (SMILES) | EC50 (Oryctolagus cuniculus) [nM] | ED10 (Homo sapiens [1]) [nM] | Degranulating activity (Homo sapiens [6]) | Degranulating activity (Homo sapiens [7]) | other results
CCCCCCCCCCCCCCCCOCC(COP(=O)([O-])OCC[N+](C)(C)C)OC(C)=O (configuration not stated) [PLATELET ACTIVATING FACTOR] | 0.2 | 8 | – | – | Degranulating activity (Homo sapiens [2]): 23.6; Degranulating activity (Homo sapiens [3]): -0.2
CSCC[C@H](NC=O)C(=O)N[C@@H](CC(C)C)C(=O)N[C@@H](Cc1ccccc1)C(=O)O | – | – | – | – | Degranulating activity (Homo sapiens [4]): 6.2; Degranulating activity (Homo sapiens [5]): 11.9
CCCCCC/C=C\CCCCCCCCOCC(COP(=O)([O-])OCC[N+](C)(C)C)OC(C)=O (configuration not stated) | 0.5 | 10 | 1.4 | 29.5 | –
CCCCC/C=C\C/C=C\CCCCCCCCOCC(COP(=O)([O-])OCC[N+](C)(C)C)OC(C)=O (configuration not stated) | 0.3 | 9 | – | – | Degranulating activity (Homo sapiens [10]): 26.3; Degranulating activity (Homo sapiens [11]): 0.1
